# pIC50: −log10 of the molar value. Active and inactive are the calls of the source. The calls are words filed in the database; no cut-off is given here.
# Key:
# [1] = target: Voltage-gated inwardly rectifying potassium channel KCNH2 (Homo sapiens, UniProt Q12809); test: Inhibition of human ERG expressed in HEK293 cells after 3 hrs by nonradioactive rubidium efflux assay; assay type: cell-based; conditions: hek293, 3 h
# Dipeptidyl peptidase 8 = Dipeptidyl peptidase 8 (Homo sapiens, UniProt Q6V1X1); test: Inhibition of DPP8 after 20 mins by fluorescence assay
# Dipeptidyl peptidase 8, sequence (Q6V1X1 whole entry): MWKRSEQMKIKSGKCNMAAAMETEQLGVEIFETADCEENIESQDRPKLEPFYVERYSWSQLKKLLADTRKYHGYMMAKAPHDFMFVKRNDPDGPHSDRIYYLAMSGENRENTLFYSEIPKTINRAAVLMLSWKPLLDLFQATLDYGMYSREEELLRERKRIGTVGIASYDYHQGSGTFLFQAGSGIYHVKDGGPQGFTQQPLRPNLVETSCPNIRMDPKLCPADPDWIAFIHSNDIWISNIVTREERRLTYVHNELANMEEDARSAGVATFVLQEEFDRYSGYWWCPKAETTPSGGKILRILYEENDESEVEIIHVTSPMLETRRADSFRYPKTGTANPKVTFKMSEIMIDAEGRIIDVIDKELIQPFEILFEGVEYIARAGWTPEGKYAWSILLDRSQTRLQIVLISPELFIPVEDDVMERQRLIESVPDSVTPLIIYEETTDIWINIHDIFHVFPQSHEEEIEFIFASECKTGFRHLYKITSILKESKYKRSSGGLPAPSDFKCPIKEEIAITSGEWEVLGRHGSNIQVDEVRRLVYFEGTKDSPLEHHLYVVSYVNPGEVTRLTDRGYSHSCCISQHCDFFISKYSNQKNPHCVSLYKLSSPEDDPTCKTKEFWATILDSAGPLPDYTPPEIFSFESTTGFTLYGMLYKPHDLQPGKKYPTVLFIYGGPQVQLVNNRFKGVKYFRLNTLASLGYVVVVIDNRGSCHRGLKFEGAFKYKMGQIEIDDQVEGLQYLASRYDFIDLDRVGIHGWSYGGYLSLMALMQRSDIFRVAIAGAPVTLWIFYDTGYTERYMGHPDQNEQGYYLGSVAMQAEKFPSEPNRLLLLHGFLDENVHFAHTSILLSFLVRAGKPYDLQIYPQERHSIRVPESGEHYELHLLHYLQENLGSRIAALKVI
# In short: (§1)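 Enzyme and inhibitor were preincubated for 10 min at room temperature in 50 mM Tris pH 7.5 with 0.1% BSA. The reaction was started with Gly-Pro-AMC and run for 20 min at room temperature. IC50 is the mean of three separate experiments, from curve fitting.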
# Dipeptidyl peptidase 4 = Dipeptidyl peptidase 4 (Homo sapiens, UniProt P27487); test: Inhibition of DPP4 after 20 mins by fluorescence assay
# Dipeptidyl peptidase 4, sequence (P27487 whole entry): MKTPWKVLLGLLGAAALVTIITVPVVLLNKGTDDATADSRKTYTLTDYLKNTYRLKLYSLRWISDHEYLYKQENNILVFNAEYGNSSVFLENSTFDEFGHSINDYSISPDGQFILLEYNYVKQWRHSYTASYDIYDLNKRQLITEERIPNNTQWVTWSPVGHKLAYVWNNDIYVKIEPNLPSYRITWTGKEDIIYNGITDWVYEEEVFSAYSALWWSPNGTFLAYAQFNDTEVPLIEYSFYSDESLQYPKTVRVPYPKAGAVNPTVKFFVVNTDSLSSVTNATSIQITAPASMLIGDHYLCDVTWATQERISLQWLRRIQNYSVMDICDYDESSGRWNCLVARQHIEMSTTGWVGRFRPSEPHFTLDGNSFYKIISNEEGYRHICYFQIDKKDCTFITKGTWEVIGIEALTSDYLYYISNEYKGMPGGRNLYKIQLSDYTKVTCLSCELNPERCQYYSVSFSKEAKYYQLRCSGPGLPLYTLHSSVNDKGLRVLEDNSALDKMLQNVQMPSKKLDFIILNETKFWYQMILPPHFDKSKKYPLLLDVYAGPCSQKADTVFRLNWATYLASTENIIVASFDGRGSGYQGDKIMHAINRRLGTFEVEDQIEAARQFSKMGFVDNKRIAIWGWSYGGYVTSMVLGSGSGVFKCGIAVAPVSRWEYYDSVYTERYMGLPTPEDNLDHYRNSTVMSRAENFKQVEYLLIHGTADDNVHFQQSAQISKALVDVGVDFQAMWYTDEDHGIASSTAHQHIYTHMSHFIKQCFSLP
# Dipeptidyl peptidase 9 = Dipeptidyl peptidase 9 (Homo sapiens, UniProt Q86TI2); test: Inhibition of DPP9 after 20 mins by fluorescence assay; in short: as §1
# Dipeptidyl peptidase 9, sequence (Q86TI2 whole entry): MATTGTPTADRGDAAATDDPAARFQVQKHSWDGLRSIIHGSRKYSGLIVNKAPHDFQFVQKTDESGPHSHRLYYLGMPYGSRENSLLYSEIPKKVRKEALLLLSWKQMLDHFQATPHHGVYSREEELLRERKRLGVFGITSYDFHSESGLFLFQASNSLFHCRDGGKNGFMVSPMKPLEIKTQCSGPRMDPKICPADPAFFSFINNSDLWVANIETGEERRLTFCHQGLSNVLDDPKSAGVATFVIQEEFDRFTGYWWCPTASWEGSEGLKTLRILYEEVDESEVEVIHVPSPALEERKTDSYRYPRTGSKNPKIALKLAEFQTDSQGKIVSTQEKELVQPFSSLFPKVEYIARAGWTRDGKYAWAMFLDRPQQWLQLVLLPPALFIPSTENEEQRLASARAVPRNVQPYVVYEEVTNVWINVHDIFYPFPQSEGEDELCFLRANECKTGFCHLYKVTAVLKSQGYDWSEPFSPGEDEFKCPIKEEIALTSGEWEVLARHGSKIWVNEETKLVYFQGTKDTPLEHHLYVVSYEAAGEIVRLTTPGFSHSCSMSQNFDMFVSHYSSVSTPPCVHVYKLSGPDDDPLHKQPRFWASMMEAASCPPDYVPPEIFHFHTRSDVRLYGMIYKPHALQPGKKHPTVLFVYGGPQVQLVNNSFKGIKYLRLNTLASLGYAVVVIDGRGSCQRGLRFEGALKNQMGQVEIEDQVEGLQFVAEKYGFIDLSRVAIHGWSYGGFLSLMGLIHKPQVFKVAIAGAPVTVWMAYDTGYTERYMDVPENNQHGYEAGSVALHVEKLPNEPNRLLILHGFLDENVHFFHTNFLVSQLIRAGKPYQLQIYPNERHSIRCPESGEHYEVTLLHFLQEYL
# [2] = Oral bioavailability in Sprague-Dawley rat at 20 mg/kg; assay type: ADME, organism-based; conditions: in vivo
# [3] = Cmax in Sprague-Dawley rat at 20 mg/kg, po; assay type: ADME, organism-based; set-up: dose 20 mg/kg, route oral; conditions: in vivo
# [4] = Tmax in Sprague-Dawley rat at 10 mg/kg, iv; assay type: ADME, organism-based; set-up: dose 10 mg/kg, route intravenous; conditions: in vivo
# [5] = Tmax in Sprague-Dawley rat at 20 mg/kg, po; assay type: ADME, organism-based; set-up: dose 20 mg/kg, route oral; conditions: in vivo
# [6] = Plasma clearance in Sprague-Dawley rat at 10 mg/kg, iv; assay type: ADME, organism-based; set-up: dose 10 mg/kg, route intravenous
# [7] = Plasma clearance in Beagle dog at 20 mg/kg, po; assay type: ADME, organism-based, Canis lupus familiaris; set-up: dose 20 mg/kg, route oral
# [8] = Mean residence time in Sprague-Dawley rat at 10 mg/kg, iv; assay type: ADME, organism-based; set-up: dose 10 mg/kg, route intravenous; conditions: in vivo
# [9] = Mean residence time in Beagle dog at 20 mg/kg, po; assay type: ADME, organism-based, Canis lupus familiaris; set-up: dose 20 mg/kg, route oral; conditions: in vivo
# [10] = Tmax in Beagle dog at 20 mg/kg, po; assay type: ADME, organism-based, Canis lupus familiaris; set-up: dose 20 mg/kg, route oral; conditions: in vivo
# [11] = AUC (0 to t) in Sprague-Dawley rat at 10 mg/kg, iv; assay type: ADME, organism-based; set-up: dose 10 mg/kg, route intravenous; conditions: plasma
# [12] = Plasma clearance in Beagle dog at 10 mg/kg, iv; assay type: ADME, organism-based, Canis lupus familiaris; set-up: dose 10 mg/kg, route intravenous
# [13] = Oral bioavailability in Beagle dog at 20 mg/kg; assay type: ADME, organism-based, Canis lupus familiaris; conditions: in vivo
# Mus musculus [14] = test: Antidiabetic activity in ICR mouse assessed as reduction of serum DPP4 activity at 3 mg/kg, po; assay type: functional, organism-based; set-up: dose 3 mg/kg
# In short: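 Compound was given orally at 3 mg/kg, or vehicle, with n = 5 per group. Serum was mixed with 80 mM MgCl2 for 5 min at room temperature, then 0.1 mM Gly-Pro-AMC and buffer were added. Fluorescence (ex 380 nm, em 460 nm) was read every 3 min over 18 min, and serum DPP-IV specific activity was calculated from these reads.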
# Rattus norvegicus = test: AUC (0 to t) in Sprague-Dawley rat at 20 mg/kg, po; assay type: ADME, organism-based, Plasma; set-up: dose 20 mg/kg, route oral; conditions: in vivo
# [15] = AUC (0 to t) in Beagle dog at 20 mg/kg, po; assay type: ADME, organism-based, Canis lupus familiaris; set-up: dose 20 mg/kg, route oral; conditions: plasma
# [16] = Cmax in Sprague-Dawley rat at 10 mg/kg, iv; assay type: ADME, organism-based; set-up: dose 10 mg/kg, route intravenous; conditions: in vivo
# [17] = Mean residence time in Beagle dog at 10 mg/kg, iv; assay type: ADME, organism-based, Canis lupus familiaris; set-up: dose 10 mg/kg, route intravenous; conditions: in vivo
# Mus musculus [18] = test: Antidiabetic activity in C57BL/6J mouse high-fat diet model assessed as reduction in glucose AUC (0 to 120) at 3 mg/kg, po pretreated 30 mins before glucose challenge measured by oral glucose tolerance test; assay type: functional, organism-based; set-up: dose 3 mg/kg
# [19] = Half life in Beagle dog at 10 mg/kg, iv; assay type: ADME, organism-based, Canis lupus familiaris; set-up: dose 10 mg/kg, route intravenous; conditions: in vivo
# [20] = Mean residence time in Sprague-Dawley rat at 20 mg/kg, po; assay type: ADME, organism-based; set-up: dose 20 mg/kg, route oral; conditions: in vivo
# [21] = Cmax in Beagle dog at 20 mg/kg, po; assay type: ADME, organism-based, Canis lupus familiaris; set-up: dose 20 mg/kg, route oral; conditions: in vivo
# [22] = Half life in Beagle dog at 20 mg/kg, po; assay type: ADME, organism-based, Canis lupus familiaris; set-up: dose 20 mg/kg, route oral; conditions: in vivo
# [23] = Half life in Sprague-Dawley rat at 20 mg/kg, po; assay type: ADME, organism-based; set-up: dose 20 mg/kg, route oral; conditions: in vivo
# [24] = Tmax in Beagle dog at 10 mg/kg, iv; assay type: ADME, organism-based, Canis lupus familiaris; set-up: dose 10 mg/kg, route intravenous; conditions: in vivo
# [25] = AUC (0 to t) in Beagle dog at 10 mg/kg, iv; assay type: ADME, organism-based, Canis lupus familiaris; set-up: dose 10 mg/kg, route intravenous; conditions: plasma
# [26] = Half life in Sprague-Dawley rat at 10 mg/kg, iv; assay type: ADME, organism-based; set-up: dose 10 mg/kg, route intravenous; conditions: in vivo
# [27] = Cmax in Beagle dog at 10 mg/kg, iv; assay type: ADME, organism-based, Canis lupus familiaris; set-up: dose 10 mg/kg, route intravenous; conditions: in vivo
# Voltage-gated inwardly rectifying potassium channel KCNH2, sequence (Q12809 whole entry): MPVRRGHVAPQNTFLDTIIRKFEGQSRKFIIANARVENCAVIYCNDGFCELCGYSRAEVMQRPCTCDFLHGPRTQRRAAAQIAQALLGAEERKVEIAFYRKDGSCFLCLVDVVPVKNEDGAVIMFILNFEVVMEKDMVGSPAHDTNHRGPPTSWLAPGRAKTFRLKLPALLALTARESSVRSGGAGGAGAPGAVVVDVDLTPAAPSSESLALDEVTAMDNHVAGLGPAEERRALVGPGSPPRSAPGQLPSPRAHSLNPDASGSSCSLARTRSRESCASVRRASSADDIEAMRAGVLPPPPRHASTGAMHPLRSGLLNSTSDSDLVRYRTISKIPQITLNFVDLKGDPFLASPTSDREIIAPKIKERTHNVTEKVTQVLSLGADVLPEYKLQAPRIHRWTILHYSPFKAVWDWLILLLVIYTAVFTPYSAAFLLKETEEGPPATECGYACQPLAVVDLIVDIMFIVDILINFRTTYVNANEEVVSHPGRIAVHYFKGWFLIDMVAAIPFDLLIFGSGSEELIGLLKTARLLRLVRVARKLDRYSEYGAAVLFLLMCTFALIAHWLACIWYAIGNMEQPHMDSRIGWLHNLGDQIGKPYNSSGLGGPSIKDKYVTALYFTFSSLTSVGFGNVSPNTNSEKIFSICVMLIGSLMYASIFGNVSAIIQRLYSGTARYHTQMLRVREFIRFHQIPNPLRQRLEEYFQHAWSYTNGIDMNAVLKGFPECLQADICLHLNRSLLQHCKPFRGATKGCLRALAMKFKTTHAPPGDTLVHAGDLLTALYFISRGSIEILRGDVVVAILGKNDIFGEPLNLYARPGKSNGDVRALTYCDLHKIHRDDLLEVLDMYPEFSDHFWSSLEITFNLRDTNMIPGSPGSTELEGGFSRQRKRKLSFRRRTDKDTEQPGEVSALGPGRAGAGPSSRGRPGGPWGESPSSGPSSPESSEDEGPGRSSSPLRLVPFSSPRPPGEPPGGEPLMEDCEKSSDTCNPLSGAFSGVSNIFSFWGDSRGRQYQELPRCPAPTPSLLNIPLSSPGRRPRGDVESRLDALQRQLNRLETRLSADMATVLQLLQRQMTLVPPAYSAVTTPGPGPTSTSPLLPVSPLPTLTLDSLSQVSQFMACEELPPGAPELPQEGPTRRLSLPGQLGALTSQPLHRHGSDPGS
smiles,measurement,setting,value
N#Cc1ccccc1Cn1c(N2CCC[C@@H](N)C2)nc2sccc2c1=O,Activity,[1],484.6 µM
same,pIC50,Dipeptidyl peptidase 8,< 4.60
same,pIC50,Dipeptidyl peptidase 4,9.06
same,pIC50,Dipeptidyl peptidase 9,< 4.60
Cc1csc2c(=O)n(Cc3ccccc3C#N)c(N3CCC[C@@H](N)C3)nc12,Activity,[1],203.5 µM
same,pIC50,Dipeptidyl peptidase 8,< 4.60
same,pIC50,Dipeptidyl peptidase 4,8.76
same,pIC50,Dipeptidyl peptidase 9,< 4.60
N#Cc1ccccc1Cn1c(N2CCC[C@@H](N)C2)nc2ccsc2c1=O,bioavailability,[2],23.7%
same,Cmax,[3],170 ng/mL
same,Tmax,[4],2.4 min
same,Tmax,[5],0.59 h
same,clearance,[6],116 mL/min/kg
same,CL/F,[7],11.5 mL/min/kg
same,MRT,[8],2.7 h
same,MRT,[9],9 h
same,Tmax,[10],0.91 h
same,Activity,[1],517.4 µM
same,AUC(0-t),[11],1480 ng·h/mL
same,pIC50,Dipeptidyl peptidase 8,< 4.60
same,clearance,[12],22.2 mL/min/kg
same,bioavailability,[13],42.3%
same,Activity,Mus musculus [14],Active
same,AUC,Rattus norvegicus,690 ng·h/mL
same,pIC50,Dipeptidyl peptidase 4,9.48
same,AUC(0-t),[15],11200 ng·h/mL
same,Cmax,[16],1230 ng/mL
same,MRT,[17],6 h
same,Activity,Mus musculus [18],Active
same,pIC50,Dipeptidyl peptidase 9,< 4.60
same,half-life,[19],10.1 h
same,MRT,[20],6.7 h
same,Cmax,[21],2070 ng/mL
same,half-life,[22],11.3 h
same,half-life,[23],7 h
same,Tmax,[24],6 min
same,AUC(0-t),[25],13300 ng·h/mL
same,half-life,[26],5.9 h
same,Cmax,[27],5750 ng/mL
N#Cc1ccccc1Cn1c(N2CCC[C@@H](N)C2)nc2scc(C(F)(F)F)c2c1=O,pIC50,Dipeptidyl peptidase 8,< 4.60
same,pIC50,Dipeptidyl peptidase 4,7.05
same,pIC50,Dipeptidyl peptidase 9,< 4.60
Cc1csc2nc(N3CCC[C@@H](N)C3)n(Cc3ccccc3C#N)c(=O)c12,Activity,[1],376.3 µM
same,pIC50,Dipeptidyl peptidase 8,< 4.60
same,pIC50,Dipeptidyl peptidase 4,8.88
same,pIC50,Dipeptidyl peptidase 9,< 4.60
